Experimental data reported in ChEMBL document CHEMBL1145217, “Discovery of novel tetrahydroisoquinoline derivatives as potent and selective factor Xa inhibitors” (Bioorg Med Chem Lett, 2005).

Key:
[1] = Mean inhibitory concentration against thrombin; n=3
Outline: (§1)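 Ki against each protease (factor Xa, thrombin, plasmin, trypsin), obtained from Dixon plots built at two substrate concentrations; mean of n = 3.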

[2] = Mean inhibitory concentration against trypsin; n=3; outline: as §1
Plasminogen = Plasminogen (Homo sapiens, UniProt P00747); assay: Mean inhibitory concentration against plasmin; n=3; outline: as §1
Chain of Plasminogen (P00747 97-580 limits assumed): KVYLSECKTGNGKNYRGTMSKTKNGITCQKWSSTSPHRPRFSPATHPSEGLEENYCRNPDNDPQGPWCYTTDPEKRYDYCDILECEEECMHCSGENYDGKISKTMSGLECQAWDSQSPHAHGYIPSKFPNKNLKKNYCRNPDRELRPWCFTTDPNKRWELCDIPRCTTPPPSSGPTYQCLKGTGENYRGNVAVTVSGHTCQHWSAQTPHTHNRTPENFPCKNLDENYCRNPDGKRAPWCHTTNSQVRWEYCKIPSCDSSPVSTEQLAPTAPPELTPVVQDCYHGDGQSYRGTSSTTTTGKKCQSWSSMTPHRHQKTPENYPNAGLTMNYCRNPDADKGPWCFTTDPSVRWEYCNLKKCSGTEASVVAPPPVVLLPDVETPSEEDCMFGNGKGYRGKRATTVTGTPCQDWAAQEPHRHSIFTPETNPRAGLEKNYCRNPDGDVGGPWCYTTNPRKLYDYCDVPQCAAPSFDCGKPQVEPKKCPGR
Chain of Plasminogen (P00747 581-810 limits assumed): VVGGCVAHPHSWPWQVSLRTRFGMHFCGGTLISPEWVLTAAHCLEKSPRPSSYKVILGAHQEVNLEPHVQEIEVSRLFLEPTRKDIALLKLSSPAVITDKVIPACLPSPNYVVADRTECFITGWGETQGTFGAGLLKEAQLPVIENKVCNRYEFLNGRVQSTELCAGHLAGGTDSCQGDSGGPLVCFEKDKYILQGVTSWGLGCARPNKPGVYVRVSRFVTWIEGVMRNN

[3] = Inhibitory concentration against coagulation factor X; n=2
[4] = Number of mouse death after 10 mg/kg compound intravenous administration; NT= not tested; assay type: ADME, organism-based; set-up: dose 10 mg/kg, route intravenous; details: in vivo
Outline: (§2)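 Result recorded as the number of deaths over the number of animals tested.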

[5] = Inhibitory concentration against thrombin (FIIa); n=2
[6] = Number of mouse death after 10 mg/kg compound intra venous administration; n=3; assay type: ADME, organism-based; set-up: dose 10 mg/kg; details: in vivo, iv; outline: as §2
[7] = Number of mouse death after 10 mg/kg compound intravenous administration; n=3; assay type: ADME, organism-based; set-up: dose 10 mg/kg, route intravenous; details: in vivo; outline: as §2
[8] = Mean inhibitory concentration against coagulation factor X; n=3; outline: as §1
[9] = Maximum concentration in monkey plasma after 10 mg/kg oral administration at 120 min; assay type: ADME, organism-based; set-up: dose 10 mg/kg, route oral; details: cercopithecidae
[10] = target: Coagulation factor X (Homo sapiens) (UniProt P00742); details: Plasma, at 10 mg/kg
Chain of Coagulation factor X (Homo sapiens) (P00742 41-179 limits assumed): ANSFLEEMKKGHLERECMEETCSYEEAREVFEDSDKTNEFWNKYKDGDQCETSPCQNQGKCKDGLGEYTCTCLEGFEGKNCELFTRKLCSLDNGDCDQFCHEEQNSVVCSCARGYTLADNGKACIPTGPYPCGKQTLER
Chain of Coagulation factor X (Homo sapiens) (P00742 235-488 limits assumed): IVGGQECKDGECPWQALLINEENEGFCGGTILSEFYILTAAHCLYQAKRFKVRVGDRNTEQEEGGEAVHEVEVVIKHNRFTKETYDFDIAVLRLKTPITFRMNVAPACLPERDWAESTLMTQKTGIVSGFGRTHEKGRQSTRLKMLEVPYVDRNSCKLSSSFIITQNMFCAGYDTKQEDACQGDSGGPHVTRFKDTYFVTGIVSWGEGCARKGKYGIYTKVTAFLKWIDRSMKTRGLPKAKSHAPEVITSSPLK

Compound | IC50 [3] | IC50 [5] | Mortality [7] | also measured
CC(=N)N1CCC(Oc2ccc(C(Cc3ccc4cc[n+](C(=N)N)cc4c3)C(=O)O)cc2)C1 (stereo not drawn) | – | – | – | Ki [1]: > 100000 nM; Ki [2]: 620 nM; Ki (Plasminogen): 23000 nM
Cl.Cl.Cl.N=C(N)N1CCc2ccc(OCC3CCN(Cc4ccncc4)CC3)cc2C1 | 800 nM | > 10000 nM | – | Mortality [4]: 3
Cl.Cl.N=C(N)N1CCc2ccc(OCC3CCN(c4ccncc4CCC(=O)O)CC3)cc2C1 | 200 nM | > 10000 nM | – | Mortality [6]: 0
CCOC(=O)CCc1cnccc1N1CCC(COc2ccc3c(c2)CN(C(=N)N)CC3)CC1.Cl.Cl | 200 nM | > 10000 nM | 3 | –
COC(=O)c1cnccc1N1CCC(COc2ccc3c(c2)CN(C(=N)N)CC3)CC1.Cl.Cl | 200 nM | > 10000 nM | 3 | –
CC(=N)N1CCC(COc2ccc3c(c2)CN(C(=N)N)CC3)CC1.Cl.Cl | 500 nM | > 10000 nM | 3 | –
Cl.Cl.N=C(N)N1CCc2ccc(OCC3CCN(c4ccncc4C(=O)O)CC3)cc2C1 | 2000 nM | > 10000 nM | 0 | –
Cl.Cl.N=C(N)N1CCc2ccc(OCC3CCN(c4ccncc4)CC3)cc2C1 | 60 nM | > 10000 nM | 3 | –
N=C(N)N1CCc2ccc(OCC3CCNCC3)cc2C1 | 3000 nM | > 10000 nM | – | –
Cl.Cl.N=C(N)N1CCc2ccc(OCC3CCN(c4ccnc5ccccc45)CC3)cc2C1 | 400 nM | > 10000 nM | 3 | –
N=C(N)N1CCc2ccc(OCC3(C(=O)O)CCN(c4ccncc4)CC3)cc2C1.O=S(O)O | – | – | – | Ki [1]: > 100000 nM; Ki [8]: 19 nM; Cmax [9]: 391 ng/mL; Ki [2]: 13600 nM; Ki (Plasminogen): 78200 nM
CCOC(=O)C1(COc2ccc3c(c2)CN(C(=N)N)CC3)CCN(c2ccncc2)CC1.Cl.Cl | 80 nM | > 10000 nM | – | Mortality [6]: 3
N=C(N)N1CCc2ccc(OCC3(C(=O)O)CCN(c4ccncc4)CC3)cc2C1 | – | – | – | inhibition [10]: 41%
N=C(N)N1CCc2ccc(OCC3CCN(Cc4ccccn4)CC3)cc2C1 | 1000 nM | > 10000 nM | – | –
Cl.Cl.N=C(N)N1CCc2ccc(OCC3(C(=O)O)CCN(c4ccncc4)CC3)cc2C1 | – | > 10000 nM | – | Mortality [6]: 0
Cl.Cl.N=C(N)N1CCc2ccc(OCC3(C(=O)O)CCN(c4ccncn4)CC3)cc2C1 | 100 nM | > 10000 nM | – | Mortality [6]: 0
Cc1cc(N2CCC(COc3ccc4c(c3)CN(C(=N)N)CC4)(C(=O)O)CC2)ccn1.Cl.Cl | 200 nM | > 10000 nM | – | Mortality [6]: 0
